Data set [1] is described as follows: Apparent permeability across apical to basolateral side of human Caco2 cells at 10 uM at pH 6.5 by LC-tandem MS analysis. It counts as ADME, cell-based. Particulars: Caco-2, pH 6.5. The gist of the method:
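Caco-2 monolayers, apical-to-basolateral transport at pH 6.5. Result given as apparent permeability (Papp).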

The nature of data set [2]: Lipophilicity, log D of the compound at pH 7.4 by HPLC method. The following applies: buffer. It counts as physicochemical. The method, boiled down:
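LogD measured experimentally at pH 7.4 by an HPLC method.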

The subject of another data set is Hepatocyte. Put plainly: Intrinsic clearance in human hepatocytes at 2 uM by LCMS analysis. It counts as ADME, cell-based. The gist of the method: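 Test compound incubated with human hepatocytes. Intrinsic clearance and half-life derived from compound disappearance.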
Data set [3] can be described thus: Antiplatelet activity against human platelet assessed as inhibition of collagen-induced platelet rich plasma aggregation by light transmission aggregometry. It counts as functional, cell-free. The method, boiled down: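 Human platelet rich plasma stimulated with collagen. Aggregation read by light transmission aggregometry in an in-house 96-well plate format.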

For data set [4], the target named is Phosphatidylinositol 4,5-bisphosphate 3-kinase catalytic subunit alpha isoform (Homo sapiens, UniProt P42336). As to the kind of experiment: Inhibition of human recombinant PI3Kalpha assessed as PIP3 production by AlphaScreen assay. Background: Alpha assays give light when donor and acceptor beads are brought close together.
The target in data set [5] is Phosphatidylinositol 4,5-bisphosphate 3-kinase catalytic subunit beta isoform (Homo sapiens, UniProt P42338). As to the kind of experiment: Inhibition of human recombinant PI3Kbeta assessed as PIP3 production by AlphaScreen assay.

Some results are limits rather than exact numbers.

Chain of Phosphatidylinositol 4,5-bisphosphate 3-kinase catalytic subunit alpha isoform (P42336 whole entry, canonical isoform): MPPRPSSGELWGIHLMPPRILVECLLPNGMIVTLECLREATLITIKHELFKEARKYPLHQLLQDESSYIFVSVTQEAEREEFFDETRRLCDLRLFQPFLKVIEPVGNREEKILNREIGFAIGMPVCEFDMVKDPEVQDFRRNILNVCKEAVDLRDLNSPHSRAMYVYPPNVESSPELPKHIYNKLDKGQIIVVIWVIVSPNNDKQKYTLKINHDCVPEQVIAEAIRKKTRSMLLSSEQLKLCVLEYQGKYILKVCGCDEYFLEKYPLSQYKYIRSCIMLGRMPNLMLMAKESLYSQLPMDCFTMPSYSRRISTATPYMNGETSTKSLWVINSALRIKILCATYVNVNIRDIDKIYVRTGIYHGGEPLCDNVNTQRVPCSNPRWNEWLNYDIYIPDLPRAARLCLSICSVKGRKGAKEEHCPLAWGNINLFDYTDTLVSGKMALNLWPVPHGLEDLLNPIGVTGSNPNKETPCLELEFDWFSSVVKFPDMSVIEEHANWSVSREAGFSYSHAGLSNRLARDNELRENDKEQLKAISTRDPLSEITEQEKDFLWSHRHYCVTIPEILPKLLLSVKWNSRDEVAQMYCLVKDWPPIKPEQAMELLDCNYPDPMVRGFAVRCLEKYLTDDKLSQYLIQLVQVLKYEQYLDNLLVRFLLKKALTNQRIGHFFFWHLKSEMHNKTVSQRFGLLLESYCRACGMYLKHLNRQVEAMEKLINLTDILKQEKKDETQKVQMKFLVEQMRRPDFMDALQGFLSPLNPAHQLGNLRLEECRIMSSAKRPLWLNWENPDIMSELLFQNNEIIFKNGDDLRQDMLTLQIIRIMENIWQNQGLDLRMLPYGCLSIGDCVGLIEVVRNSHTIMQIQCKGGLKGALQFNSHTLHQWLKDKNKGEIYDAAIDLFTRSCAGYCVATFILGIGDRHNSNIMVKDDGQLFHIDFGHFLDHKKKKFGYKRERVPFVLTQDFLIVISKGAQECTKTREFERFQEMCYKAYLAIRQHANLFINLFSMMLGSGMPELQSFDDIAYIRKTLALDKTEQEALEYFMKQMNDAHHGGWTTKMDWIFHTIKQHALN
Chain of Phosphatidylinositol 4,5-bisphosphate 3-kinase catalytic subunit beta isoform (P42338 whole entry, canonical isoform): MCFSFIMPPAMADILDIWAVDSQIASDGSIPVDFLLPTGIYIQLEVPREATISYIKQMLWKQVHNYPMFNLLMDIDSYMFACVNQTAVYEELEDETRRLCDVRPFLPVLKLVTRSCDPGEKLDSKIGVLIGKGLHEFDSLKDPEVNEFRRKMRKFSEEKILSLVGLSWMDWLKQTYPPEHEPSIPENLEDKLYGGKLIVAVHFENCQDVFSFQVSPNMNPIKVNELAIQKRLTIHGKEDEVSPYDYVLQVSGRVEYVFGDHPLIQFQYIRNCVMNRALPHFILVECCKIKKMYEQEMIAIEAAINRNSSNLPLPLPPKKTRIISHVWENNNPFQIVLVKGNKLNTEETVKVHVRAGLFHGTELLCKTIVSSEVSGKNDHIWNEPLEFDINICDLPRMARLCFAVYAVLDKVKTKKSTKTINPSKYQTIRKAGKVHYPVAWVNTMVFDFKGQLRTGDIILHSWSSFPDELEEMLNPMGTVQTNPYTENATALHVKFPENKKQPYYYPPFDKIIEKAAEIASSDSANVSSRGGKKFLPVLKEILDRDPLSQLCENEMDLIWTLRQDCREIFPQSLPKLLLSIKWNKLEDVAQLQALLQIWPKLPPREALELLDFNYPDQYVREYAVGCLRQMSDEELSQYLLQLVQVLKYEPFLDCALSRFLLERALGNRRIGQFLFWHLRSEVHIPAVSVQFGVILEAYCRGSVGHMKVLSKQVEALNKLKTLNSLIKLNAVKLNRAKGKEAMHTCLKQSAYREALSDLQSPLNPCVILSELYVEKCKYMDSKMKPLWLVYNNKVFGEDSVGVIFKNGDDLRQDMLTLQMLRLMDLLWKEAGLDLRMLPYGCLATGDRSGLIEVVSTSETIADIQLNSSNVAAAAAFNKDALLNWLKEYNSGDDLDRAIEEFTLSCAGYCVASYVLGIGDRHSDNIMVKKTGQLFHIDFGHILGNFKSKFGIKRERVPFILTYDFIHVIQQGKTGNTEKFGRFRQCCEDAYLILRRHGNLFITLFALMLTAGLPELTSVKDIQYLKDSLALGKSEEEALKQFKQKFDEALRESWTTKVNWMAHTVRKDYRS

For `CC(Nc1ccccc1)c1cc(C(=O)N(C)C)cn2c(=O)cc(N3CCOCC3)nc12` (racemic), in data set [1], the Papp A→B (usually the apparent permeability from the apical to the basolateral side of a cell layer) at 10 µM is 35.4 ×10⁻⁶ cm/s. Also, in data set [2], the logD (commonly the decadic logarithm of the distribution of all forms, ionised or not, between an organic phase and buffer at a given pH) is 2.7. Besides, the “Intrinsic clearance (CLint)” value in the data set on Hepatocyte amounted to 4.3 µL/min.

In data set [2], `CC(Nc1ccccc1)c1cc(C(=O)NCCN2CCNCC2)cn2c(=O)cc(N3CCOCC3)nc12` (racemic) showed a logD of 1.5. Further, in the data set on Hepatocyte, the “Intrinsic clearance (CLint)” value was < 4 µL/min.

On to `CC(Nc1ccccc1)c1cc(C(=O)NCCN(C)C)cn2c(=O)cc(N3CCOCC3)nc12` (racemic), for which, in data set [2], the logD came to 1.7. The “Intrinsic clearance (CLint)” value in the data set on Hepatocyte was < 4 µL/min.

In data set [2], `Cc1c(F)cccc1OC(C)c1cc(C(=O)N(C)CCO)cn2c(=O)cc(N3CCOCC3)nc12` (racemic) gave a logD of 3.3. Also, the IC50 (commonly the concentration needed to halve the response being measured) in data set [3] was 0.7 µM.

Consider `CC(Oc1cccc(C#N)c1)c1cc(C(=O)N(C)CCO)cn2c(=O)cc(N3CCOCC3)nc12` (racemic), for which the logD in data set [2] was found to be 2. Moreover, the IC50 in data set [3] was determined as 1.5 µM.

Consider `CC(Nc1ccccc1)c1cc(C(=O)N(C)CCO)cn2c(=O)cc(N3CCOCC3)nc12` (racemic), for which the apical-to-basolateral permeability (Papp A→B) at 10 µM in data set [1] stood at 4.3 ×10⁻⁶ cm/s. In data set [2], the logD turned out to be 2. Further, the “Intrinsic clearance (CLint)” value with Hepatocyte is < 4 µL/min.

Consider `CC(Nc1ccccc1)c1cc(C(=O)N(C)CC(=O)O)cn2c(=O)cc(N3CCOCC3)nc12` (racemic), for which, in data set [1], the Papp A→B at 10 µM is 1 ×10⁻⁶ cm/s. The same compound had a logD in data set [2] of 0.6. The “Intrinsic clearance (CLint)” value with Hepatocyte was < 4 µL/min.

In turn, `Cc1cccc(OC(C)c2cc(C(=O)N(C)CCO)cn3c(=O)cc(N4CCOCC4)nc23)c1` (racemic) had a pH-dependent lipophilicity (logD) in data set [2] of 2.8. Further, in data set [3], the IC50 turned out to be 5 µM.

Consider `CC(Nc1ccccc1)c1cc(C(=O)O)cn2c(=O)cc(N3CCOCC3)nc12` (racemic), for which the Papp A→B at 10 µM in data set [1] turned out to be 0.04 ×10⁻⁶ cm/s. The log distribution coefficient (logD) in data set [2] was found to be 0.6. In the data set on Hepatocyte, the “Intrinsic clearance (CLint)” value was < 4 µL/min.

As for `CC(Nc1ccccc1)c1cc(C(=O)N2CCOCC2)cn2c(=O)cc(N3CCOCC3)nc12` (racemic), in data set [1], the Papp A→B at 10 µM worked out at 26.9 ×10⁻⁶ cm/s. The logD in data set [2] came to 2.7. Also, the “Intrinsic clearance (CLint)” value in the data set with Hepatocyte is < 4 µL/min.

`COc1cccc(OC(C)c2cc(C(=O)N(C)CCO)cn3c(=O)cc(N4CCOCC4)nc23)c1` (racemic) showed a logD in data set [2] of 2.3. Also, in data set [3], the IC50 is 1.9 µM.

On to `Cc1cc(C(C)Nc2cccc(C(=O)O)c2)c2nc(N3CCOCC3)cc(=O)n2c1` (racemic), for which the Papp A→B at 10 µM in data set [1] was 0.9 ×10⁻⁶ cm/s. Moreover, the logD in data set [2] is 0.3. Besides, the “Intrinsic clearance (CLint)” value in the data set on Hepatocyte is < 4 µL/min.

In data set [2], `Cc1ccccc1OC(C)c1cc(C(=O)N(C)CCO)cn2c(=O)cc(N3CCOCC3)nc12` (racemic) registered a pH-dependent lipophilicity (logD) of 3. Moreover, the half-maximal inhibitory concentration (IC50) in data set [3] turned out to be 0.7 µM.

With `Cc1cc(C(C)Nc2ccccc2-c2nnn[nH]2)c2nc(N3CCOCC3)cc(=O)n2c1` (racemic), in data set [1], the Papp A→B at 10 µM was 0.08 ×10⁻⁶ cm/s. Besides, the logD in data set [2] is 0.8. For the same compound, in the data set with Hepatocyte, the “Intrinsic clearance (CLint)” value was determined as 18.1 µL/min.

On to `CC(Oc1ccccc1F)c1cc(C(=O)N(C)CCO)cn2c(=O)cc(N3CCOCC3)nc12` (racemic), for which the logD in data set [2] was found to be 2.3. In addition, the IC50 in data set [3] is 2.1 µM.

As for `Cc1cc(C(C)Nc2ccccc2)c2nc(N3CCOCC3)cc(=O)n2c1` (racemic), the Papp A→B at 10 µM in data set [1] turned out to be 66 ×10⁻⁶ cm/s. Also, the IC50 in data set [4] was determined as 5.8 µM. In addition, the “Intrinsic clearance (CLint)” value with Hepatocyte was 20 µL/min.

For `Cc1cc(C(C)Nc2cc(Cl)ccc2C(=O)O)c2nc(N3CCOCC3)cc(=O)n2c1` (racemic), in data set [1], the Papp A→B at 10 µM stood at 15 ×10⁻⁶ cm/s. This compound showed a logD in data set [2] of 1.2. The “Intrinsic clearance (CLint)” value with Hepatocyte turned out to be 11.9 µL/min.

As for `Cc1cc(C(C)Nc2ccccc2S(=O)(=O)O)c2nc(N3CCOCC3)cc(=O)n2c1` (racemic), in data set [1], the Papp A→B at 10 µM was < 0.05 ×10⁻⁶ cm/s. The compound also came in with a logD in data set [2] of 0.3. Moreover, the “Intrinsic clearance (CLint)” value in the data set with Hepatocyte is < 4 µL/min.

On to `Cc1cc([C@@H](C)Nc2ccccc2C(=O)NS(C)(=O)=O)c2nc(N3CCOCC3)cc(=O)n2c1`, for which the Papp A→B at 10 µM in data set [1] stood at 0.11 ×10⁻⁶ cm/s. In addition, the half-inhibitory concentration (IC50) amounted to 0.012 µM in data set [5] and 0.16 µM in data set [4]. In data set [2], this compound returned a logD of 0.9. Besides, the “Intrinsic clearance (CLint)” value with Hepatocyte stood at 15 µL/min.

With `CC(Oc1ccccc1)c1cc(C(=O)N(C)CCO)cn2c(=O)cc(N3CCOCC3)nc12` (racemic), in data set [2], the logD turned out to be 2.3. Further, the IC50 in data set [3] was 0.4 µM.

Take `COc1ccccc1OC(C)c1cc(C(=O)N(C)CCO)cn2c(=O)cc(N3CCOCC3)nc12` (racemic): in data set [2], the logD stood at 1.9. The IC50 in data set [3] is 9.6 µM.

`Cc1cc([C@@H](C)Nc2ccccc2C(=O)NO)c2nc(N3CCOCC3)cc(=O)n2c1`: the Papp A→B at 10 µM in data set [1] was determined as 52 ×10⁻⁶ cm/s. In addition, the IC50 was determined as 0.084 µM in data set [5] and 2.88 µM in data set [4]. This compound displayed a logD in data set [2] of 1.5. In the data set with Hepatocyte, the “Intrinsic clearance (CLint)” value came out at 30.2 µL/min.

In data set [2], `Cc1cc(OC(C)c2cc(C(=O)N(C)CCO)cn3c(=O)cc(N4CCOCC4)nc23)ccc1F` (racemic) came in with a logD of 2.9. Further, the concentration for half-maximal inhibition (IC50) in data set [3] came out at 2.5 µM.

(Values after ChEMBL document CHEMBL3352617, “Discovery of 9-(1-phenoxyethyl)-2-morpholino-4-oxo-pyrido[1,2-a]pyrimidine-7-carboxamides as oral PI3Kβ inhibitors, useful as antiplatelet agents” (Bioorg Med Chem Lett, 2014).)
